ChEMBL document CHEMBL1649165, “Activity profile in vitro of micafungin against Spanish clinical isolates of common and emerging species of yeasts and molds” (2009)
≈ marks a conversion by molar mass, not a printed value. *1 amine or outer side, *2 acyl side, *3 side chain or, on linkers, in order; H or OH if unused. Where a SMILES comes first, the peptide text is derived from it. Bridges are numbered along the chain shown (N, C = ends). [ ]: non-standard residue; d: D form. The star is where a group is joined. pTerphenylCO(4''-OnC5H11) = CCCCCOc1ccc(-c2ccc(-c3ccc(C(=O)*)cc3)cc2)cc1; Orn(4R-OH,5R-OH) = O=C([C@H](C[C@@H](O)[C@@H](O)N[*:3])N[*:1])[*:2]; hTyr(3S-OH,4S-OH) = N[C@H](C(=O)O)[C@H](O)[C@@H](O)c1ccc(O)cc1; Pro(3S-OH,4S-Me) = C[C@H]1CN[C@H](C(=O)O)[C@H]1O; Hyp = O=C(O)[C@@H]1C[C@@H](O)CN1

Key:
Type in all cases: functional
Trichosporon dermatis = assay: Antimicrobial activity against Trichosporon dermatis by broth microdilution method; details: Cutaneotrichosporon dermatis
Summary of the method: (§1)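 Nonfermentative yeast clinical isolates (Rhodotorula, Trichosporon) tested by broth microdilution. The EUCAST yeast recommendations were followed strictly, with one minor modification to improve growth. MIC was read as the endpoint.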

Mucor = assay: Antimicrobial activity against Mucor spp.by broth microdilution method
Summary of the method: (§2)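 Filamentous fungus clinical isolates tested by the AFST-EUCAST reference broth microdilution method for moulds. For echinocandins, the endpoint was the minimum effective concentration: the lowest drug concentration giving aberrant hyphal growth, read with an inverted microscope.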

Aspergillus niger = assay: Antimicrobial activity against Aspergillus niger by broth microdilution method
Summary of the method: (§3)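 Clinical mould isolates, tested by broth microdilution using the AFST-EUCAST reference method for filamentous fungi. For echinocandins, the endpoint was the minimum effective concentration: the lowest drug concentration giving aberrant hyphal growth, read with an inverted microscope.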

[1] = tested on: Scopulariopsis brevicaulis; assay: Antimicrobial activity against Scopulariopsis brevicaulis by broth microdilution method; summary of the method: as §2
Fusarium verticillioides = assay: Antimicrobial activity against Fusarium verticillioides by broth microdilution method; summary of the method: as §2
[Candida] intermedia = Antimicrobial activity against Candida intermedia by broth microdilution method; details: Sungouiella intermedia
Summary of the method: (§4)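 Clinical isolates from human patients, tested by broth microdilution using the AFST-EUCAST reference procedure for fermentative yeasts. The MIC was read per that reference method.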

Aspergillus terreus = assay: Antimicrobial activity against Aspergillus terreus by broth microdilution method; summary of the method: as §3
[Candida] zeylanoides = Antimicrobial activity against Candida zeylanoides by broth microdilution method; details: Dujonia zeylanoides; summary of the method: as §4
Pichia norvegensis = assay: Antimicrobial activity against Candida norvegensis by broth microdilution method; summary of the method: as §4
Phialemonium curvatum = assay: Antimicrobial activity against Phialemonium curvatum by broth microdilution method; details: Thyridium curvatum; summary of the method: as §2
Beauveria bassiana = assay: Antimicrobial activity against Beauveria bassiana by broth microdilution method; summary of the method: as §3
Yarrowia lipolytica = assay: Antimicrobial activity against Yarrowia lipolytica by broth microdilution method
Aspergillus versicolor = assay: Antimicrobial activity against Aspergillus versicolor by broth microdilution method; summary of the method: as §3
Hortaea werneckii = assay: Antimicrobial activity against Hortaea werneckii by broth microdilution method
Rhizomucor = assay: Antimicrobial activity against Rhizomucor spp.by broth microdilution method; summary of the method: as §2
Rhodotorula mucilaginosa = assay: Antimicrobial activity against Rhodotorula mucilaginosa by broth microdilution method; summary of the method: as §1
Paecilomyces lilacinus = assay: Antimicrobial activity against Paecilomyces lilacinus by broth microdilution method; details: Purpureocillium lilacinum; summary of the method: as §2
Aspergillus glaucus = assay: Antimicrobial activity against Aspergillus glaucus by broth microdilution method; summary of the method: as §3
Trichosporon domesticum = assay: Antimicrobial activity against Trichosporon mycotoxinivorans by broth microdilution method; details: Apiotrichum domesticum
Summary of the method: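 Spanish human clinical isolates were tested as nonfermentative yeasts by broth microdilution. The method strictly followed the EUCAST recommendations, with a minor modification to improve growth, and the read-out was the MIC.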

Rhodotorula glutinis = assay: Antimicrobial activity against Rhodotorula glutinis by broth microdilution method; summary of the method: as §1
Fennellia nivea = assay: Antimicrobial activity against Aspergillus niveus by broth microdilution method; summary of the method: as §3
Kluyveromyces marxianus = assay: Antimicrobial activity against Candida kefyr by broth microdilution method; summary of the method: as §4
Aspergillus nidulans = assay: Antimicrobial activity against Aspergillus nidulans by broth microdilution method; summary of the method: as §3
Scedosporium apiospermum = assay: Antimicrobial activity against Scedosporium apiospermum by broth microdilution method; summary of the method: as §2
Candida tropicalis = assay: Antimicrobial activity against Candida tropicalis by broth microdilution method; summary of the method: as §4
Penicillium = assay: Antimicrobial activity against Penicillium spp. by broth microdilution method; summary of the method: as §2
Trichoderma = assay: Antimicrobial activity against Trichoderma spp. by broth microdilution method; summary of the method: as §2
Aspergillus ochraceus = assay: Antimicrobial activity against Aspergillus ochraceus by broth microdilution method; summary of the method: as §3
Lewia infectoria = assay: Antimicrobial activity against Alternaria infectoria by broth microdilution method; summary of the method: as §3
Fusarium oxysporum = assay: Antimicrobial activity against Fusarium oxysporum by broth microdilution method; summary of the method: as §3
Exophiala dermatitidis = assay: Antimicrobial activity against Exophiala dermatitidis by broth microdilution method
Aureobasidium pullulans = assay: Antimicrobial activity against Aureobasidium pullulans by broth microdilution method
Lecythophora hoffmannii = assay: Antimicrobial activity against Lecythophora hoffmannii by broth microdilution method; details: Coniochaeta hoffmannii; summary of the method: as §2
Trichosporon = assay: Antimicrobial activity against Trichosporon spp. by broth microdilution method; summary of the method: as §1
Saksenaea vasiformis = assay: Antimicrobial activity against Saksenaea vasiformis by broth microdilution method; summary of the method: as §2
Candida albicans = assay: Antimicrobial activity against Candida albicans by broth microdilution method; summary of the method: as §4
Fusarium proliferatum = assay: Antimicrobial activity against Fusarium proliferatum by broth microdilution method; summary of the method: as §3
Aspergillus sydowii = assay: Antimicrobial activity against Aspergillus sydowii by broth microdilution method; summary of the method: as §3
Saccharomyces cerevisiae = assay: Antimicrobial activity against Saccharomyces cerevisiae by broth microdilution method
Wickerhamomyces anomalus = assay: Antimicrobial activity against Candida pelliculosa by broth microdilution method; details: Hansenula anomala; summary of the method: as §4
Aspergillus flavus = assay: Antimicrobial activity against Aspergillus flavus by broth microdilution method; summary of the method: as §3
Candida metapsilosis = assay: Antimicrobial activity against Candida metapsilosis by broth microdilution method; details: Lodderomyces metapsilosis; summary of the method: as §4
[2] = Antimicrobial activity against Rhizopus microsporus by broth microdilution method; summary of the method: as §2
Alternaria alternata = assay: Antimicrobial activity against Alternaria alternata by broth microdilution method; summary of the method: as §3
Nakaseomyces glabratus = assay: Antimicrobial activity against Candida glabrata by broth microdilution method; summary of the method: as §4

CCCCCOc1ccc(-c2ccc(-c3ccc(C(=O)N[C@H]4C[C@@H](O)[C@@H](O)NC(=O)[C@@H]5[C@@H](O)[C@@H](C)CN5C(=O)[C@H]([C@@H](C)O)NC(=O)[C@H]([C@H](O)[C@@H](O)c5ccc(O)cc5)NC(=O)[C@@H]5C[C@@H](O)CN5C(=O)[C@H]([C@@H](C)O)NC4=O)cc3)cc2)cc1 [ANIDULAFUNGIN] ({pTerphenylCO(4''-OnC5H11)}-[Orn(4R-OH,5R-OH)]T[Hyp][hTyr(3S-OH,4S-OH)]T[Pro(3S-OH,4S-Me)]; lactam 1-C)
MIC50 (Trichosporon dermatis): > 16 µg/mL | MIC90 (Trichosporon dermatis): > 16 µg/mL | MIC50 (Mucor): > 16 µg/mL | MIC90 (Mucor): > 16 µg/mL | MIC50 (Aspergillus niger): 0.03 µg/mL (≈ 0.0263 µM) | MIC90 (Aspergillus niger): 0.03 µg/mL (≈ 0.0263 µM) | MIC50 [1]: > 16 µg/mL | MIC90 [1]: > 16 µg/mL | MIC50 (Fusarium verticillioides): > 16 µg/mL | MIC90 (Fusarium verticillioides): > 16 µg/mL | MIC50 ([Candida] intermedia): 0.06 µg/mL (≈ 0.0526 µM) | MIC90 ([Candida] intermedia): 0.25 µg/mL (≈ 0.219 µM) | MIC50 (Aspergillus terreus): 0.03 µg/mL (≈ 0.0263 µM) | MIC90 (Aspergillus terreus): 0.03 µg/mL (≈ 0.0263 µM) | MIC50 ([Candida] zeylanoides): 0.06 µg/mL (≈ 0.0526 µM) | MIC90 ([Candida] zeylanoides): 0.25 µg/mL (≈ 0.219 µM) | MIC50 (Pichia norvegensis): 0.06 µg/mL (≈ 0.0526 µM) | MIC90 (Pichia norvegensis): 0.25 µg/mL (≈ 0.219 µM) | MIC50 (Phialemonium curvatum): > 16 µg/mL | MIC90 (Phialemonium curvatum): > 16 µg/mL | MIC50 (Beauveria bassiana): > 16 µg/mL | MIC90 (Beauveria bassiana): > 16 µg/mL | MIC50 (Yarrowia lipolytica): 0.06 µg/mL (≈ 0.0526 µM) | MIC90 (Yarrowia lipolytica): 0.12 µg/mL (≈ 0.105 µM) | MIC50 (Aspergillus versicolor): 0.03 µg/mL (≈ 0.0263 µM) | MIC90 (Aspergillus versicolor): 0.03 µg/mL (≈ 0.0263 µM) | MIC50 (Hortaea werneckii): 0.03 µg/mL (≈ 0.0263 µM) | MIC90 (Hortaea werneckii): 0.06 µg/mL (≈ 0.0526 µM) | MIC50 (Rhizomucor): > 16 µg/mL | MIC90 (Rhizomucor): > 16 µg/mL | MIC50 (Rhodotorula mucilaginosa): > 16 µg/mL | MIC90 (Rhodotorula mucilaginosa): > 16 µg/mL | MIC50 (Paecilomyces lilacinus): > 16 µg/mL | MIC90 (Paecilomyces lilacinus): > 16 µg/mL | MIC50 (Aspergillus glaucus): 0.06 µg/mL (≈ 0.0526 µM) | MIC90 (Aspergillus glaucus): 0.25 µg/mL (≈ 0.219 µM) | MIC50 (Trichosporon domesticum): > 16 µg/mL | MIC90 (Trichosporon domesticum): > 16 µg/mL | MIC50 (Rhodotorula glutinis): > 16 µg/mL | MIC90 (Rhodotorula glutinis): > 16 µg/mL | MIC50 (Fennellia nivea): 0.06 µg/mL (≈ 0.0526 µM) | MIC90 (Fennellia nivea): 0.25 µg/mL (≈ 0.219 µM) | MIC50 (Kluyveromyces marxianus): 0.03 µg/mL (≈ 0.0263 µM) | MIC90 (Kluyveromyces marxianus): 0.03 µg/mL (≈ 0.0263 µM) | MIC50 (Aspergillus nidulans): 0.03 µg/mL (≈ 0.0263 µM) | MIC90 (Aspergillus nidulans): 0.25 µg/mL (≈ 0.219 µM) | MIC50 (Scedosporium apiospermum): 0.5 µg/mL (≈ 0.438 µM) | MIC90 (Scedosporium apiospermum): 4 µg/mL (≈ 3.51 µM) | MIC50 (Candida tropicalis): 0.03 µg/mL (≈ 0.0263 µM) | MIC90 (Candida tropicalis): 0.03 µg/mL (≈ 0.0263 µM) | MIC50 (Penicillium): 0.03 µg/mL (≈ 0.0263 µM) | MIC90 (Penicillium): 0.03 µg/mL (≈ 0.0263 µM) | MIC50 (Trichoderma): > 16 µg/mL | MIC90 (Trichoderma): > 16 µg/mL | MIC50 (Aspergillus ochraceus): 0.06 µg/mL (≈ 0.0526 µM) | MIC90 (Aspergillus ochraceus): 0.25 µg/mL (≈ 0.219 µM) | MIC50 (Lewia infectoria): 2 µg/mL (≈ 1.75 µM) | MIC90 (Lewia infectoria): > 16 µg/mL | MIC50 (Fusarium oxysporum): > 16 µg/mL | MIC90 (Fusarium oxysporum): > 16 µg/mL | MIC50 (Exophiala dermatitidis): 0.03 µg/mL (≈ 0.0263 µM) | MIC90 (Exophiala dermatitidis): 0.06 µg/mL (≈ 0.0526 µM) | MIC50 (Aureobasidium pullulans): 0.03 µg/mL (≈ 0.0263 µM) | MIC90 (Aureobasidium pullulans): 0.06 µg/mL (≈ 0.0526 µM) | MIC50 (Lecythophora hoffmannii): 0.03 µg/mL (≈ 0.0263 µM) | MIC90 (Lecythophora hoffmannii): 0.06 µg/mL (≈ 0.0526 µM) | MIC50 (Trichosporon): > 16 µg/mL | MIC90 (Trichosporon): > 16 µg/mL | MIC50 (Saksenaea vasiformis): > 16 µg/mL | MIC90 (Saksenaea vasiformis): > 16 µg/mL | MIC50 (Candida albicans): 0.03 µg/mL (≈ 0.0263 µM) | MIC90 (Candida albicans): 0.03 µg/mL (≈ 0.0263 µM) | MIC50 (Fusarium proliferatum): > 16 µg/mL | MIC90 (Fusarium proliferatum): > 16 µg/mL | MIC50 (Aspergillus sydowii): 0.03 µg/mL (≈ 0.0263 µM) | MIC90 (Aspergillus sydowii): 0.03 µg/mL (≈ 0.0263 µM) | MIC50 (Saccharomyces cerevisiae): 0.12 µg/mL (≈ 0.105 µM) | MIC90 (Saccharomyces cerevisiae): 0.25 µg/mL (≈ 0.219 µM) | MIC50 (Wickerhamomyces anomalus): 0.06 µg/mL (≈ 0.0526 µM) | MIC90 (Wickerhamomyces anomalus): 0.25 µg/mL (≈ 0.219 µM) | MIC50 (Aspergillus flavus): > 16 µg/mL | MIC90 (Aspergillus flavus): > 16 µg/mL | MIC50 (Candida metapsilosis): 0.06 µg/mL (≈ 0.0526 µM) | MIC90 (Candida metapsilosis): 0.25 µg/mL (≈ 0.219 µM) | MIC50 [2]: > 16 µg/mL | MIC90 [2]: > 16 µg/mL | MIC50 (Alternaria alternata): 0.06 µg/mL (≈ 0.0526 µM) | MIC90 (Alternaria alternata): > 16 µg/mL | MIC50 (Nakaseomyces glabratus): 0.03 µg/mL (≈ 0.0263 µM) | MIC90 (Nakaseomyces glabratus): 0.03 µg/mL (≈ 0.0263 µM)
